The source made the active and inactive calls. The calls are words filed in the database; no cut-off is given here.
Assays:
[1] = target: T1, Nuclear factor erythroid 2-related factor 2 (Mus musculus) (UniProt Q60795); assay: Activation of Nrf2 in mouse BV-2 cells assessed as increase in GCLM expression at 10 uM after 6 hrs by Western blot analysis relative to control; format: cell-based; conditions: filed as activator
T1 sequence (whole entry): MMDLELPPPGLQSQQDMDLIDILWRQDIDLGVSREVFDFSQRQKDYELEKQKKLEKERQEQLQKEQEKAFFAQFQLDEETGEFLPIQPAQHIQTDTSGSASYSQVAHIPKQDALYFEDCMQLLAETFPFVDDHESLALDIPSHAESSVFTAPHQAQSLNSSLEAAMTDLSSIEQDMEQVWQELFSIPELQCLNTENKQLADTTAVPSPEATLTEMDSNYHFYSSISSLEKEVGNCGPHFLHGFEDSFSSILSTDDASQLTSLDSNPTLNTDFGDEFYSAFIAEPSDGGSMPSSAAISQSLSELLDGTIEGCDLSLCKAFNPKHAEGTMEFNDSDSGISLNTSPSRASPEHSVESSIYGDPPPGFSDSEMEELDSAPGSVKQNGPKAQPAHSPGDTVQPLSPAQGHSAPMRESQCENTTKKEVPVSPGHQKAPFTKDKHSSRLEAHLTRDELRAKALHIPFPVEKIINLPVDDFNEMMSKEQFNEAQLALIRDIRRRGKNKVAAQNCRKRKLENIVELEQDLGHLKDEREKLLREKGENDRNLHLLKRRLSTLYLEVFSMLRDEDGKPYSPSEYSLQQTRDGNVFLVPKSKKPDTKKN
Summary of the method: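 BV-2 microglia grown in RPMI-1640 with 10% FBS, penicillin-streptomycin and 2 mM L-glutamine at 37 °C, 5% CO2. Cells exposed to a range of concentrations for 6 h, then HO-1, GCLC, GCLM and SOD1 protein measured by Western blot. Band intensity normalized to β-actin and given as fold of vehicle control. Mean ± SEM, n = 3, three separate experiments.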

[2] = target: T1, Nuclear factor erythroid 2-related factor 2 (Mus musculus); assay: Activation of Nrf2 in mouse BV-2 cells assessed as increase in HO1 mRNA expression at 1 uM after 6 hrs by RT-qPCR analysis relative to control; format: cell-based; conditions: filed as activator
Summary of the method: (§1)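 BV-2 cells exposed to a range of concentrations for 6 h. Ho1, Gclc, Gclm and Sod1 mRNA quantified by RT-qPCR and expressed relative to vehicle-treated control. Mean ± SEM, n = 3; Student's t-test.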

[3] = test system: BV-2; assay: Antiinflammatory activity in mouse BV-2 cells assessed as inhibition of LPS-induced iNOS expression at 2 uM preincubated for 6 hrs followed by LPS stimulation and measured after 24 hrs by Western blot analysis; format: functional, cell-based; conditions: time 30.0 hrs
Summary of the method: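 BV-2 cells pretreated with compound, then stimulated with LPS. iNOS protein measured by Western blot with β-actin as internal control. Mean ± SEM, n = 3, three separate experiments.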

[4] = target: T2, CYP1A2 (Homo sapiens, UniProt P05177); assay: Inhibition of CYP1A2 (unknown origin) assessed as residual activity; format: ADME
T2 sequence (P05177 whole entry): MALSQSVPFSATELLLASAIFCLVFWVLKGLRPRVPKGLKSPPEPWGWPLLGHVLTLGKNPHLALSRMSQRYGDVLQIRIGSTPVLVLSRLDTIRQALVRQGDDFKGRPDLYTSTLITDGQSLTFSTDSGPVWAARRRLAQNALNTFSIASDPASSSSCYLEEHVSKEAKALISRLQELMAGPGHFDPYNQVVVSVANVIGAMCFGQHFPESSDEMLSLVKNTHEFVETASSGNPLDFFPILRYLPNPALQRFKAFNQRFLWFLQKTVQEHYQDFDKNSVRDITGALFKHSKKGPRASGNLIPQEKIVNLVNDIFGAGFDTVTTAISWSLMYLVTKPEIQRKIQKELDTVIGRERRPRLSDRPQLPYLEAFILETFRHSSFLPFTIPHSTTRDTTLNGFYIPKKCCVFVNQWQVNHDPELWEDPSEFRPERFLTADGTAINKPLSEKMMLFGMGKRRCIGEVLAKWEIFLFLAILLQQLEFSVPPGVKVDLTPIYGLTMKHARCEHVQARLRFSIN

[5] = target: T1, Nuclear factor erythroid 2-related factor 2 (Mus musculus); assay: Activation of Nrf2 in mouse BV-2 cells assessed as increase in Sod1 mRNA expression at 1 uM after 6 hrs by RT-qPCR analysis relative to control; format: cell-based; conditions: filed as activator; summary of the method: as §1
[6] = test system: Mus musculus; assay: Neuroprotective activity in MPTP-induced C57BL/6 mouse model of Parkinson's disease assessed as ability to pull and climb to the top of the hanger at 30 mg/kg, po pretreated for 1 day followed by MPTP challenge and subsequent compound dosing for 2 days measured 6 days post MPTP challenge by coat-hanger test; format: functional, organism-based; conditions: time 7.0 day
Summary of the method: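 Male C57BL/6 mice, 10 weeks old, 23–26 g, n = 10 per group. Dosed 30 mg/kg p.o. for 3 consecutive days in 10% N-methyl-2-pyrrolidone/20% Tween-80 in water. On day 2, MPTP-HCl 20 mg/kg i.p. given four times at 2 h intervals. Coat-hanger (scored 1–5, test done twice) and vertical grid tests run 6 days after MPTP. Brains taken next day for anti-TH immunohistochemistry (1:1000, DAB).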

[7] = target: CYP3A4 (Homo sapiens, UniProt P08684); assay: Inhibition of CYP3A4 (unknown origin) assessed as residual activity; format: ADME
[8] = target: T1, Nuclear factor erythroid 2-related factor 2 (Mus musculus); assay: Activation of Nrf2 in mouse BV-2 cells assessed as increase in nuclear Nrf2 levels at 10 uM after 6 hrs by Western blot analysis relative to control; format: cell-based; conditions: filed as activator
[9] = target: CYP2C9 (Homo sapiens, UniProt P11712); assay: Inhibition of CYP2C9 (unknown origin) assessed as residual activity; format: ADME
Chain of CYP2C9 (P11712 whole entry): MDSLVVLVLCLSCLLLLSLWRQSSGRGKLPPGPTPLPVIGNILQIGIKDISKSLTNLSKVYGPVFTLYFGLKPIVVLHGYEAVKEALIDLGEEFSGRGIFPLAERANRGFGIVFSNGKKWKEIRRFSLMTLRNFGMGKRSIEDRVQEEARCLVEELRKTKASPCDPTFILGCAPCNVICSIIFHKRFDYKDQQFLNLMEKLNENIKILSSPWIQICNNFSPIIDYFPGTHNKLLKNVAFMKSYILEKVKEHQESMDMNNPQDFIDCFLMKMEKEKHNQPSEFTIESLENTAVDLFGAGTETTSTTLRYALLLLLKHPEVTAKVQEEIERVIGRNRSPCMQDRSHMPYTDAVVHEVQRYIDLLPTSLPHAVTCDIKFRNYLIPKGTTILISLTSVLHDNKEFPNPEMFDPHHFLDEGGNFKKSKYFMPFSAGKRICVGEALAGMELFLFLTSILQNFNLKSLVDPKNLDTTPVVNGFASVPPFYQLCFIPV

Chain of CYP3A4 (P08684 whole entry): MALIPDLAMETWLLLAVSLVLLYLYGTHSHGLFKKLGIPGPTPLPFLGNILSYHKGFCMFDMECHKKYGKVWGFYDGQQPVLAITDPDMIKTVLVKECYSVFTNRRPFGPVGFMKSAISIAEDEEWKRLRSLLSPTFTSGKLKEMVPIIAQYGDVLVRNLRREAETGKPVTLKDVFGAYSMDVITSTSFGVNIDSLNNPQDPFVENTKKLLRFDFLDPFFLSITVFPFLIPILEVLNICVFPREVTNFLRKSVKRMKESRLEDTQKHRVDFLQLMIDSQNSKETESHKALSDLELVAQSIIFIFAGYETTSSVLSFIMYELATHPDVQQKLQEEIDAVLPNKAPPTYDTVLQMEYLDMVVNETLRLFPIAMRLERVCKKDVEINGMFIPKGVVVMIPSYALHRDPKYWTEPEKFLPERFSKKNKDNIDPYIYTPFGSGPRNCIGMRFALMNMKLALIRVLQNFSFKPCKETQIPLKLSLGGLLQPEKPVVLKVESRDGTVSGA

## O=S(=O)(/C=C/c1ncccc1Cl)c1ccccc1Cl
[1]
  fold change (FC): 26.1
[2]
  fold change (FC): 6
[3]
  inhibition: Active
[4]
  activity: 88.4%
[5]
  fold change (FC): 2.5
[6]
  Activity: Active
[7]
  activity: 91.2%
[8]
  fold change (FC): 22.6
[9]
  activity: 69.1%
